One may read the IC50 as the point on the concentration scale where inhibition reaches its midpoint. A word on the half-life: it is the time in which the quantity being followed falls by half. The low end stands for fast loss, the high end for slow loss. For orientation: bioavailability means the share of a dose that reaches the circulation, judged against a reference dose that is usually intravenous. A higher bioavailability goes with good availability. The term Cmax denotes the maximum level reached in the sampled fluid or tissue. For orientation: Tmax means the time at which the peak concentration occurs. The term AUC denotes concentration integrated over time.

Molecules are shown by their SMILES.

The nature of data set [1]: Inhibition of basic FGF-induced proliferation of human umbilical vein endothelial cells. Format: functional, cell-based. To be noted: Endothelial cell.
Data set [2] can be described thus: Distribution at steady state was determined in dogs dosed at […] and 1 mg/kg po in 0.5% HPMC w/0.1%Tween 80 (n=2). Format: ADME, organism-based, Canis lupus familiaris. To be noted: dog, in vivo, iv, read-out: Vdss.
The nature of data set [3]: Distribution at steady state was determined in rats dosed at […] iv in 10% HP-alpha-cyclodextrin in 0.05 M acetic acid and 10 mg/kg po in 0.5% HPMCw/0.1% Tween 80 (n=3). Format: ADME, organism-based. To be noted: rat, in vivo, read-out: Vdss.
The nature of data set [4]: Half life in dogs dosed at 1 mg/kg iv in 40% […] and 1 mg/kg po in 0.5% HPMC w/0.1%Tween 80 (n=2). Format: ADME, organism-based, Canis lupus familiaris. To be noted: dog, in vivo. The method in brief: (§1)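 Male beagle dogs (n = 2). IV 1 mg/kg in 40% SBE-β-cyclodextrin and oral gavage 1 mg/kg in 0.5% HPMC/0.1% Tween 80, dose volume 0.5 mL/kg. Plasma precipitated with four volumes of acetonitrile and analysed by HPLC/MS. Parameters are averages of two dogs.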

A short description of data set [5]: Half life in rats dosed at […] iv in 10% HP-alpha-cyclodextrin in 0.05 M acetic acid and 10 mg/kg po in 0.5% HPMCw/0.1% Tween 80 (n=3). Format: ADME, organism-based. To be noted: rat, in vivo.
Data set [6] can be described thus: Bioavailability of compound was determined in dogs dosed at 1 mg/kg iv in 40% […] and 1 mg/kg po in 0.5% HPMC w/0.1%Tween 80 (n=2). Format: ADME, organism-based, Canis lupus familiaris. Particulars: dog, in vivo. The method in brief: as §1
Data set [7] in a line: Bioavailability of compound was determined in rats dosed at […] iv in 10% HP-alpha-cyclodextrin in 0.05 M acetic acid and 10 mg/kg po in 0.5% HPMCw/0.1% Tween 80 (n=3). Format: ADME, organism-based. Particulars: rat, in vivo.
The subject of data set [8] is HT-29. The data set is described as follows: In vitro inhibition of human colon tumor HT-29 cell proliferation. Format: functional, cell-based.
Data set [9] can be described thus: Peak plasma concentration in mice following oral administration of an aqueous solution of the bis-mesylate salt of the compound. Format: ADME, organism-based. Also on record: route oral. To be noted: mouse. In outline: (§2)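 Male CD mice (n = 2) given the bis-mesylate salt as an aqueous solution at 100 mg/kg by oral gavage, dose volume 10 mL/kg. Plasma taken from blood kept on wet ice, stored at -20 °C, protein-precipitated with four volumes of acetonitrile and analysed by HPLC/MS.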

Data set [10] is described as follows: Time at which peak plasma concentration is attained in mice following oral administration of an aqueous solution of the bis-mesylate salt of the compound. Particulars: mouse. Format: ADME, organism-based. In outline:
as §2

Data set [11] in a line: Area under concentration time curve in mice following oral administration of an aqueous solution of the bis-mesylate salt of the compound. Format: ADME. To be noted: mouse, in vivo. The method in brief:
as §2

For the compound `CCS(=O)(=O)c1ccc(OC)c(Nc2ncc(-c3cccc(-c4ccccc4Cl)c3)o2)c1`, it took 1.1 µM to reach half-maximal inhibition in [1] (IC50).

As for `CCS(=O)(=O)c1ccc(OC)c(Nc2ncc(-c3cccc(-c4ccccn4)c3)o2)c1.CS(=O)(=O)O`, the Vd in data set [2] came out at 3.74 L/kg; in [3], 1.03 L/kg. The half-life in data set [4] was 210 min; in data set [5], 96 min. The bioavailability in data set [6] worked out at 7%; in [7], 11%.

For `CCS(=O)(=O)c1ccc(OC)c(Nc2ncc(-c3cccc(-c4ccccn4)c3)o2)c1`, the figures for the IC50 in [1] and in [8] were 5.8 µM and 4.5 µM, respectively. In addition, in [9], the Cmax is 35 µM. Besides, the Tmax in [10] stood at 4 h. Further, the AUC in data set [11] was 102 µg·h/mL.

`c1ccc(Nc2ncc(-c3ccccc3)o2)cc1` [GW549390X] had an IC50 in data set [1] of 24 µM.

For the compound `COc1cc2/c(=N/c3ccc(Br)cc3F)nc[nH]c2cc1OCC1CCN(C)CC1` [VANDETANIB], the IC50 in data set [1] came out at 1.2 µM.

For the compound `Clc1ccc(Nc2nnc(Cc3ccncc3)c3ccccc23)cc1` [VATALANIB], the IC50 in data set [1] is 25 µM. This IC50 lies about 21-fold higher than the previous one.
